Source: ChEMBL document CHEMBL1800056, “Discovery of 2-(6-{[(6-fluoroquinolin-2-yl)methyl]amino}bicyclo[3.1.0]hex-3-yl)-N-hydroxypyrimidine-5-carboxamide (CHR-3996), a class I selective orally active histone deacetylase inhibitor” (J Med Chem, 2010)
Active and inactive are the calls of the source. No cut-off for these calls is given here.

Legend:
MOLT-4 = experiment: Antiproliferative activity against human MOLT4 cells after 72 hrs by WST-1 assay; format: functional; conditions: Homo sapiens, MOLT-4, 72 h
In short: (§1)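 Cells seeded at (1-5) × 10³/well in serum-containing medium for 24 h at 37 °C, 5% CO₂. Inhibitor added at 0.6-10000 nM for 72 h, with WST-1 pulse over the final 4 h. Formazan read at 450 nm (reference 650 nm). Expressed as % inhibition of vehicle response; GI50 is the concentration inhibiting 50% of vehicle response; n = 6 replicates.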

[1] = Clearance in dog at 1 mg/kg, iv; format: ADME, organism-based, Canis lupus familiaris; set-up: dose 1 mg/kg, route intravenous; conditions: in vivo
In short: (§2)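 Dog single dose: iv 1 mg/kg in 5% DMSO-HPβC (11.25% w/v); po 10 mg/kg in 5% DMSO-saline. AUC0-t in ng h/mL, clearance in (mL/min)/kg, t1/2 in h, F in %.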

Cytochrome P450 2C19 [2] = target: T1, Cytochrome P450 2C19 (Homo sapiens, UniProt P33261); experiment: Inhibition of CYP 2C19 at < 10 uM; format: ADME
COR-L23 = experiment: Antiproliferative activity against human COR-L23 cells after 72 hrs by WST-1 assay; format: functional; conditions: Homo sapiens, COR-L23, 72 h; in short: as §1
HCT-116 [3] = experiment: Antiproliferative activity against human HCT116 cells after 72 hrs by WST-1 assay; format: functional; conditions: Homo sapiens, HCT-116, 72 h; in short: as §1
Histone deacetylase = experiment: Inhibition of HDAC in human HeLa cells nuclear extract using fluor de Lys as substrate preincubated for 5 mins by fluorometric analysis; format: cell-based
HCT-116 [4] = experiment: Cell cycle arrest in human HCT116 cells assessed as accumulation at sub-G1 phase at 300 nM after 15 hrs by propidium iodide staining based flow cytometric analysis; format: functional
Cytochrome P450 3A4 [5] = target: T2, Cytochrome P450 3A4 (Homo sapiens, UniProt P08684); experiment: Inhibition of CYP3A4; format: ADME
A549 = experiment: Antiproliferative activity against human A549 cells after 72 hrs by WST-1 assay; format: functional; conditions: Homo sapiens, A549, 72 h; in short: as §1
PC-3 = experiment: Antiproliferative activity against human PC3 cells after 72 hrs by WST-1 assay; format: functional; conditions: PC-3, 72 h; in short: as §1
[6] = Clearance in mouse liver microsomes assessed as compound remaining after 30 mins; format: ADME, Microsome; conditions: read-out: Activity
[7] = AUC (0 to t) in plasma of CD1 mouse at 3 mg/kg, po; format: ADME, organism-based; set-up: dose 3 mg/kg, route oral
In short: (§3)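 Oral cassette PK in CD1 mice: four compounds per cassette, each at 3 mg/kg po. AUC0-t (ng h/mL) measured in plasma and spleen; spleen/plasma AUC ratio reported.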

Histone deacetylase 1 = Histone deacetylase 1 (Homo sapiens, UniProt Q13547); experiment: Inhibition of human recombinant HDAC1 using fluor de Lys as substrate by fluorometric analysis
[8] = Oral bioavailability in dog at 10 mg/kg; format: ADME, organism-based, Canis lupus familiaris; conditions: in vivo; in short: as §2
Spleen = experiment: Ratio of AUC (0 to t) in spleen to plasma of CD1 mouse at 3 mg/kg, po; conditions: in vivo
Cytochrome P450 2D6 [9] = target: T3, Cytochrome P450 2D6 (Homo sapiens, UniProt P10635); experiment: Inhibition of CYP2D6; format: ADME
[10] = Clearance in human liver microsomes assessed as compound remaining after 30 mins; format: ADME, Microsome; conditions: read-out: Activity
HCT-116 [11] = experiment: Induction of apoptosis in human HCT116 cells assessed as PARP cleavage after 30 hrs by Western blot analysis; format: functional, cell-based
In short: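 HCT116 cells seeded at 2 × 10⁴ cells/mL and treated 24 h later for 30 h. RIPA lysates run at 10 μg/lane on 4-12% gels. Blotted with antibodies to PARP and cleaved PARP (1:1000); GAPDH as loading control; ECL detection.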

DU-145 = experiment: Antiproliferative activity against human DU145 cells after 72 hrs by WST-1 assay; format: functional; conditions: DU-145, 72 h
In short: (§4)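 Cells seeded at (1-5) × 10³/well in serum-containing medium for 24 h at 37 °C, 5% CO₂. Inhibitor added at 0.6-10000 nM for 72 h, with WST-1 pulse over the final 4 h. Formazan read at 450 nm (reference 650 nm).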

HepG2 = experiment: Antiproliferative activity against human HepG2 cells after 72 hrs by WST-1 assay; format: functional; conditions: Homo sapiens, HepG2, 72 h; in short: as §1
[12] = target: Protein deacetylase HDAC6 (Homo sapiens, UniProt Q9UBN7); experiment: Inhibition of human recombinant HDAC6 using fluor de Lys as substrate by fluorometric analysis
[13] = Ratio of GI50 for human HCT116 cells to IC50 for HDAC in human HeLa cell nuclear extracts
In short: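 Cell/enzyme ratio = HCT116 GI50 divided by HDAC IC50. Enzyme: HeLa nuclear extract (10 μg protein), 5 min preincubation, then Fluor de Lys substrate 62.5 μM, 15 min at room temperature. Stopped with developer containing trichostatin A; fluorescence ex 355/em 455 nm; eight concentrations in duplicate. Cells: HCT116, 72 h exposure (0.6-10000 nM), WST-1 read at 450 nm, n = 6.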

HCT-116 [14] = experiment: Cell cycle arrest in human HCT116 cells assessed as accumulation at G1 phase at 300 nM after 15 hrs by propidium iodide staining based flow cytometric analysis; format: functional
HuT78 = experiment: Antiproliferative activity against human HUT78 cells after 72 hrs by WST-1 assay; format: functional; conditions: HuT78, 72 h; in short: as §4
HCT-116 [15] = experiment: Cell cycle arrest in human HCT116 cells assessed as accumulation at S phase at 300 nM after 15 hrs by propidium iodide staining based flow cytometric analysis; format: functional
[16] = AUC (0 to t) in spleen of CD1 mouse at 3 mg/kg, po; format: ADME, organism-based; set-up: dose 3 mg/kg, route oral; in short: as §3
LoVo = experiment: Antiproliferative activity against human LoVo cells after 72 hrs by WST-1 assay; format: functional; conditions: Homo sapiens, LoVo, 72 h; in short: as §1
[17] = AUC (0 to t) in dog at 1 mg/kg, iv; format: ADME, organism-based, Canis lupus familiaris; set-up: dose 1 mg/kg, route intravenous; conditions: plasma; in short: as §2
HCT-116 [18] = experiment: Cell cycle arrest in human HCT116 cells assessed as accumulation at G2/M phase at 300 nM after 15 hrs by propidium iodide staining based flow cytometric analysis; format: functional
Histone deacetylase 2 = Histone deacetylase 2 (Homo sapiens, UniProt Q92769); experiment: Inhibition of human recombinant HDAC2 using fluor de Lys as substrate by fluorometric analysis
MIA PaCa-2 = experiment: Antiproliferative activity against human MIAPaCa2 cells after 72 hrs by WST-1 assay; format: functional; conditions: Homo sapiens, MIA PaCa-2, 72 h; in short: as §1
U-937 = experiment: Antiproliferative activity against human U937 cells after 72 hrs by WST-1 assay; format: functional; conditions: Homo sapiens, U-937, 72 h; in short: as §1
Cytochrome P450 2D6 [19] = target: T3, Cytochrome P450 2D6; experiment: Inhibition of CYP2D6 at < 10 uM; format: ADME
MG-63 = experiment: Antiproliferative activity against human MG63 cells after 72 hrs by WST-1 assay; format: functional; conditions: Homo sapiens, MG-63, 72 h; in short: as §1
Cytochrome P450 2C19 [20] = target: T1, Cytochrome P450 2C19; experiment: Inhibition of CYP2C19; format: ADME
A2780 = experiment: Antiproliferative activity against human A2780 cells after 72 hrs by WST-1 assay; format: functional; conditions: Homo sapiens, A2780, 72 h; in short: as §1
Cytochrome P450 3A4 [21] = target: T2, Cytochrome P450 3A4; experiment: Inhibition of CYP3A4 at < 10 uM; format: ADME

T1 sequence (P33261 whole entry): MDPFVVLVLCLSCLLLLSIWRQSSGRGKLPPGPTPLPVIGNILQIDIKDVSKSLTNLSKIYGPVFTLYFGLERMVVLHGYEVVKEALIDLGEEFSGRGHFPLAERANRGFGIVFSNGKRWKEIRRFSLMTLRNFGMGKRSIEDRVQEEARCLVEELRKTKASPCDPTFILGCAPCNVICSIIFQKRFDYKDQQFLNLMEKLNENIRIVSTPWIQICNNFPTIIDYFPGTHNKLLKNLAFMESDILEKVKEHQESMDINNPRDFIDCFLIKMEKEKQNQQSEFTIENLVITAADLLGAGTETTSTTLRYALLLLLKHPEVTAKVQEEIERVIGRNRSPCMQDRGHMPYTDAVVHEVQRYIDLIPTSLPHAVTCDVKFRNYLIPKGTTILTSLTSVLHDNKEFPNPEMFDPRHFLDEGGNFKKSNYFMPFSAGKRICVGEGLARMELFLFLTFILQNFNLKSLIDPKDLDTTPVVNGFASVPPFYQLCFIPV
T2 sequence (P08684 whole entry): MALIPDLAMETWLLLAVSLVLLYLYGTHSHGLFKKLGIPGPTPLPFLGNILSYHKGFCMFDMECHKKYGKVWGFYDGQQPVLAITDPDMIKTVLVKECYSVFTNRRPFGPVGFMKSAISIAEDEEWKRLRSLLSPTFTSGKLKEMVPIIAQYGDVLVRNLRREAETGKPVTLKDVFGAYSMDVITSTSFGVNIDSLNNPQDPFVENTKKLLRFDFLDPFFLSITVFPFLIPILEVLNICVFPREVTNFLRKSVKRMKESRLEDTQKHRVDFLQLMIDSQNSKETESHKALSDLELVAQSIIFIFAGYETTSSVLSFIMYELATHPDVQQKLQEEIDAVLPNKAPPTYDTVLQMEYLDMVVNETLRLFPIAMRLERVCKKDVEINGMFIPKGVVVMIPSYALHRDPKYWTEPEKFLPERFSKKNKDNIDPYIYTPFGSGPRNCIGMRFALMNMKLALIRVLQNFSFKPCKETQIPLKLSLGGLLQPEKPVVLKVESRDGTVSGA
T3 sequence (P10635 whole entry): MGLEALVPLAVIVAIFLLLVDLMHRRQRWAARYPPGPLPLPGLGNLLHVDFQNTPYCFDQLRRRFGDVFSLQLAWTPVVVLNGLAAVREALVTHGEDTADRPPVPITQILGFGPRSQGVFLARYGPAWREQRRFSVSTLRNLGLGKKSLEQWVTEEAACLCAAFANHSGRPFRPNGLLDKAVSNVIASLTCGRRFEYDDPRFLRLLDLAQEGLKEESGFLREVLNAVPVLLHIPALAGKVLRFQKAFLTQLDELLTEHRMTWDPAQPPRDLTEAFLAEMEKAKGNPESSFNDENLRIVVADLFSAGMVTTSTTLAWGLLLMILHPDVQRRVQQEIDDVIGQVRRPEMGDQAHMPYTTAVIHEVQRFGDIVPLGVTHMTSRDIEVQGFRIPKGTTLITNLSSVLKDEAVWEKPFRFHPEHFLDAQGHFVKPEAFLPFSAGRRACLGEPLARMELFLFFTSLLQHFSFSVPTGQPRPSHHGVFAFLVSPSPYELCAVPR
Sequence of Protein deacetylase HDAC6 (Q9UBN7 whole entry): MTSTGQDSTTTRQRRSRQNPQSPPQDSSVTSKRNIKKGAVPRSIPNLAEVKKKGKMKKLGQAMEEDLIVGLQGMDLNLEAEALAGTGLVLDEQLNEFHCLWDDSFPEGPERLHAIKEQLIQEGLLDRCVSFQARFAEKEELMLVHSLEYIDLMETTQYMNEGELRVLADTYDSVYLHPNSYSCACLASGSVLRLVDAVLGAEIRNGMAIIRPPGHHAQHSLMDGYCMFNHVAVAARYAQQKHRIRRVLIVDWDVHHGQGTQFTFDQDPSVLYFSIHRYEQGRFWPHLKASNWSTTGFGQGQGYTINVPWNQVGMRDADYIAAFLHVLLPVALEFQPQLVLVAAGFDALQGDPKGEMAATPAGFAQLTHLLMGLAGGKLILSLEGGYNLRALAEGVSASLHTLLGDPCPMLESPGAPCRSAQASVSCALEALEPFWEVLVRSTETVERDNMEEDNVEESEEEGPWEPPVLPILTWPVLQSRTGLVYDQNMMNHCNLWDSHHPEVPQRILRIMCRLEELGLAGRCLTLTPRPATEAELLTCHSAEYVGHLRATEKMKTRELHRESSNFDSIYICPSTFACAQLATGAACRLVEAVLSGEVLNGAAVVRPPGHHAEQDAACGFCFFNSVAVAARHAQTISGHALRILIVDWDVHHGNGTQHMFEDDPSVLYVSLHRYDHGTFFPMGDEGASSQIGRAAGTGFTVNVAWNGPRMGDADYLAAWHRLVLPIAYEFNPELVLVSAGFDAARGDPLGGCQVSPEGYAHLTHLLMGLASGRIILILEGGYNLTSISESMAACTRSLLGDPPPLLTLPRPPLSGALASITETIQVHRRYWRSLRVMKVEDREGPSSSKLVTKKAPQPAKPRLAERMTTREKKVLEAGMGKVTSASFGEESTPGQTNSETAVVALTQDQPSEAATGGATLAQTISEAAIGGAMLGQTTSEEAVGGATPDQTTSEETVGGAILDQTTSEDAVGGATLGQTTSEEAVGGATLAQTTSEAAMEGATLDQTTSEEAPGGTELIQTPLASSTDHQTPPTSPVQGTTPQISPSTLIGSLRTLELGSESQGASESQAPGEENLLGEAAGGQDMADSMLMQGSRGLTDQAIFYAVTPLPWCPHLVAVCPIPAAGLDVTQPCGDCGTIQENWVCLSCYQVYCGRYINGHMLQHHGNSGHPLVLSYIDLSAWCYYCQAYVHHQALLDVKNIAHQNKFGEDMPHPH
Sequence of Histone deacetylase 2 (Q92769 whole entry): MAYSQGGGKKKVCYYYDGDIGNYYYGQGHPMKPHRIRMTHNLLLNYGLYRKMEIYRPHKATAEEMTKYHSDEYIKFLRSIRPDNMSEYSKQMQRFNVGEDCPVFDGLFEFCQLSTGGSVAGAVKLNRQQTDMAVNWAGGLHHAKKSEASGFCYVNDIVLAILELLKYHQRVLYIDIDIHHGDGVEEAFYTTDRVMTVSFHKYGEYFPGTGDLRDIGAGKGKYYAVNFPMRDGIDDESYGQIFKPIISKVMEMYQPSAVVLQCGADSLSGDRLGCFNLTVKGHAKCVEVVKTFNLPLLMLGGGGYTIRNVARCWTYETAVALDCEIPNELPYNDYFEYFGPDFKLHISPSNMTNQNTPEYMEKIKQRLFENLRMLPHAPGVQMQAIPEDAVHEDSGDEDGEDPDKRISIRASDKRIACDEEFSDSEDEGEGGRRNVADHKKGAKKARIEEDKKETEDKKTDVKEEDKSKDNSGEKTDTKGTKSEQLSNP
Sequence of Histone deacetylase 1 (Q13547 whole entry): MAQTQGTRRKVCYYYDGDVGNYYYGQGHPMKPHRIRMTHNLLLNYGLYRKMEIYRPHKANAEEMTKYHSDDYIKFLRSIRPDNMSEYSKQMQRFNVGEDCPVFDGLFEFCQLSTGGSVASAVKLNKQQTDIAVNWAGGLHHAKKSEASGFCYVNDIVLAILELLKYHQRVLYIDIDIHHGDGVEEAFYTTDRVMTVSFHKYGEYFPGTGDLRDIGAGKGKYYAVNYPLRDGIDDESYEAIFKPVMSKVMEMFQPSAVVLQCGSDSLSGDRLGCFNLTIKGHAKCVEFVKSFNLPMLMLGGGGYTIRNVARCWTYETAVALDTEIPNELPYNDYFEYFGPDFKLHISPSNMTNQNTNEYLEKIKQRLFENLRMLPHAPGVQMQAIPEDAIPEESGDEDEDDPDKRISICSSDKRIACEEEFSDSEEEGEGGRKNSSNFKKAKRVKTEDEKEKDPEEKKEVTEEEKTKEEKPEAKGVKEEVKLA

GI50 (MOLT-4) [nM] | clearance [1] [mL/min/kg] | inhibition (INH) (Cytochrome P450 2C19 [2]) | GI50 (HCT-116 [3]) [nM] | IC50 (Histone deacetylase) [nM] | IC50 (Cytochrome P450 3A4 [5]) [nM] | GI50 (A549) [nM] | GI50 (PC-3) [nM] | remaining at 0.5 h [6] [%] | AUC(0-t) [7] [ng·h/mL] | IC50 (Histone deacetylase 1) [nM] | bioavailability [8] [%] | Ratio (Spleen) | IC50 (Cytochrome P450 2D6 [9]) [nM] | remaining at 0.5 h [10] [%] | GI50 (DU-145) [nM] | GI50 (HepG2) [nM] | SMILES | GI50 (COR-L23) [nM] | Activity (HCT-116 [4]) [%] | Activity (HCT-116 [11]) | other results
31 | 70 | Not Active | 72 | 8 | 10000 | 250 | 160 | 31 | 93 | 3 | 40 | 8.3 | > 50000 | 21 | 48 | 230 | O=C(NO)c1cnc(N2C[C@@H]3[C@H](C2)[C@H]3NCc2ccc3cc(F)ccc3n2)nc1 [NANATINOSTAT] | 105 | 21 | Active | Ki (Histone deacetylase): 4.8 nM; IC50 [12]: 2100 nM; Ratio [13]: 9; Activity (HCT-116 [14]): 21%; GI50 (HuT78): 31 nM; Activity (HCT-116 [15]): 10%; AUC(0-t) [16]: 775 ng·h/mL; GI50 (LoVo): 140 nM; AUC(0-t) [17]: 241 ng·h/mL; Activity (HCT-116 [18]): 48%; IC50 (Histone deacetylase 2): 4 nM; GI50 (MIA PaCa-2): 280 nM; GI50 (U-937): 52 nM; inhibition (INH) (Cytochrome P450 2D6 [19]): Not Active; GI50 (MG-63): 750 nM; IC50 (Cytochrome P450 2C19 [20]): > 50000 nM; GI50 (A2780): 210 nM; inhibition (INH) (Cytochrome P450 3A4 [21]): Not Active
71 | 63 | Not Active | 210 | 13 | > 50000 | 500 | 260 | 43 | 58 | 6 | 56 | 7.5 | 10000 | 38 | 92 | 470 | O=C(NO)c1cnc(N2C[C@@H]3[C@H](C2)[C@H]3NCc2ccc(Cl)cc2)nc1 | 210 | 23 | Active | IC50 [12]: 3300 nM; Ratio [13]: 16; Activity (HCT-116 [14]): 33%; GI50 (HuT78): 60 nM; Activity (HCT-116 [15]): 11%; AUC(0-t) [16]: 436 ng·h/mL; GI50 (LoVo): 310 nM; AUC(0-t) [17]: 265 ng·h/mL; Activity (HCT-116 [18]): 33%; IC50 (Histone deacetylase 2): 14 nM; GI50 (MIA PaCa-2): 620 nM; GI50 (U-937): 120 nM; inhibition (INH) (Cytochrome P450 2D6 [19]): Not Active; GI50 (MG-63): 1600 nM; IC50 (Cytochrome P450 2C19 [20]): 50000 nM; GI50 (A2780): 410 nM; inhibition (INH) (Cytochrome P450 3A4 [21]): Not Active
